# Measured values gathered from unrelated publications.
# Organism: Plasmodium falciparum
# Observed: parasite growth
SMILES,technique,strain,time,setting,IC50
CCN(CC)CCCC(C)Nc1ccnc2cc(Cl)ccc12 (stereo not drawn),,D6,,blood stage,0.02 µg/mL
COC1=CC(c2ccc[nH]2)=NC1=Cc1ccc(CCCCCCCCCCO)[nH]1,,DD2,,"drug-resistant strain, blood stage",80 nM
CCCCCCCCCCOc1cc2c(O)c(C(=O)OCC)cnc2cc1OCC,SYBR Green,3D7,,blood stage,< 5.7 nM
CCN(CC)CCCC(C)Nc1ccnc2cc(Cl)ccc12 (stereo not drawn),SYBR Green,W2,,"drug-resistant strain, blood stage",383 nM
OC(c1cc(C(F)(F)F)nc2c(C(F)(F)F)cccc12)C1CCCCN1 (stereo not drawn),,3D7,,blood stage,4.8 nM
Brc1ccc2c(c1)nc(N1CCNCC1)n2Cc1ccccc1,,K1,,"drug-resistant strain, blood stage",64 nM
O=C(Nc1ccc(F)cc1C(=O)O)c1ccc(-c2ccccc2)cc1,resazurin,NF54,48 h,gametocyte,9.43 nM
Brc1ccc2c(c1)nc(C1CCNCC1)n2Cc1ccccc1,,K1,,"drug-resistant strain, blood stage",61 nM
COC1=CC(c2ccc[nH]2)=NC1=Cc1ccc(CCCCCCCCCCCCO)[nH]1,,7G8,,"drug-resistant strain, blood stage",58 nM
Clc1ccc2c(c1)nc(NCCNCc1ccccc1)n2Cc1ccccc1,,K1,,"drug-resistant strain, blood stage",212 nM
CCN(CC)CCCC(C)Nc1ccnc2cc(Cl)ccc12 (stereo not drawn),,,,blood stage,10.9 nM
COC1=CC(c2ccc[nH]2)=NC1=Cc1ccc(CCCCCCCCCCCO)[nH]1,,DD2,,"drug-resistant strain, blood stage",36 nM
CC(C)(C)C(O)C(Oc1ccc(-c2ccccc2)cc1)n1cncn1 (stereo not drawn),SYBR Green,,,blood stage,8690 nM
CCN(CC)CCCC(C)Nc1ccnc2cc(Cl)ccc12 (stereo not drawn),,W2,,"drug-resistant strain, blood stage",0.1 µg/mL
COC1=CC(c2cccn2C)=NC1=Cc1ccc(CCCCCCCCCC(C)O)[nH]1 (stereo not drawn),,DD2,,"drug-resistant strain, blood stage",> 2500 nM
CCN(CC)CCCC(C)Nc1ccnc2cc(Cl)ccc12 (stereo not drawn),imaging,W2,48 h,"drug-resistant strain, blood stage",0.234 µg/mL
COC1=CC(c2ccco2)=NC1=Cc1ccc(CCCCCCCCCC(C)O)[nH]1 (stereo not drawn),,7G8,,"drug-resistant strain, blood stage",> 2500 nM
C[C@@H]1CC[C@H]2[C@@H](C)C(=O)O[C@@H]3O[C@@]4(C)CC[C@@H]1[C@]32OO4,,W2,72 h,"drug-resistant strain, blood stage",0.0038 µg/mL
CC1=C(C)C(c2ccc[nH]2)=NC1=Cc1ccc(CCCCCCCCCC(C)O)[nH]1 (stereo not drawn),,DD2,,"drug-resistant strain, blood stage",1190 nM
Clc1ccc2c(N3CCN(CCCN4CCN(c5ccnc6cc(Cl)ccc56)CC4)CC3)ccnc2c1,,3D7,,blood stage,4.4 nM
Clc1ccc2c(nc(N3CCNCC3)n2Cc2ccccc2)c1Cl,,K1,,"drug-resistant strain, blood stage",32 nM
CCN(CC)CCCC(C)Nc1ccnc2cc(Cl)ccc12 (stereo not drawn),,DD2,,"drug-resistant strain, blood stage",102 nM
Clc1ccc2c(c1)nc(C1CCNCC1)n2Cc1ccccc1,,K1,,"drug-resistant strain, blood stage",76 nM
CCc1ccc(C2=NC(=Cc3ccc(CCCCCCCCCC(C)O)[nH]3)C(OC)=C2)[nH]1 (stereo not drawn),,DD2,,"drug-resistant strain, blood stage",15 nM
